Activity data for 5 compounds are collected here from ChEMBL document CHEMBL1156534, “Hemopressin is an inverse agonist of CB1 cannabinoid receptors” (Proc Natl Acad Sci U S A, 2007).

Common to all, as to format: functional, cell-based
The target in assay [1] is Cannabinoid receptor 2 (Homo sapiens) (UniProt P34972). Kind of assay: Antagonist activity at CB2 receptor expressed in HEK293 cells assessed as blockade of secreted alkaline phosphatase activity at 1 uM after 6 hrs relative to control. The essentials:
(§1)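 HEK-293 cells transfected with 5 μg pCRE-SeAP plus 1 μg Flag-tagged CB₁ or CB₂ receptor, 30,000 cells/well, serum-starved 16–18 h. Stimulated 6 h in serum-free medium with 10 μM forskolin and 100 nM agonist, without or with 1 μM test peptide. Supernatant diluted in pH 7.2 buffer, heated 65°C 20 min, then CSPD chemiluminescence read. Mean ± SEM, n = 6.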

Assay [2] has as its target T1, Alpha-2A adrenergic receptor (Homo sapiens) (UniProt P08913).
T1 sequence (whole entry): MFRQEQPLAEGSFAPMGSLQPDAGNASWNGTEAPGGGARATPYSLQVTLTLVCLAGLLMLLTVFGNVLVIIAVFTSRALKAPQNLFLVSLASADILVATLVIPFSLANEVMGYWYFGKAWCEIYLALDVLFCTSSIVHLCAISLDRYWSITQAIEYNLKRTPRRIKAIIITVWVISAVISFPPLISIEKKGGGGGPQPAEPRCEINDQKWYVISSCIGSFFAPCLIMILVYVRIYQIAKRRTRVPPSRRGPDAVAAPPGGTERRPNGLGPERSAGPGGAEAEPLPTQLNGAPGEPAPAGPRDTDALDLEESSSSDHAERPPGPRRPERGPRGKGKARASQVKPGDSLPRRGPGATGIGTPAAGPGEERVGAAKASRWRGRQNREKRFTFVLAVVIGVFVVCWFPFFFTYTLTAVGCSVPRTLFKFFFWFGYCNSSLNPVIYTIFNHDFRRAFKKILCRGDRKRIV
Kind of assay: Antagonist activity at alpha2A adrenergic receptor expressed in HEK293 cells assessed as blockade of secreted alkaline phosphatase activity at 1 uM after 6 hrs relative to control. In outline: (§2)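 HEK-293 cells transiently co-transfected with pCRE-SeAP and a Flag-tagged receptor, 30,000 cells/well on poly-L-lysine. They were serum-starved 16–18 h, then exposed 6 h in serum-free medium to 10 μM forskolin (omitted for β2) plus the receptor agonist (100 nM), with or without peptide (1 μM). Heat-treated supernatant SeAP was read by CSPD chemiluminescence. Mean ± SEM, n = 6.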

For assay [3], the target named is Beta-2 adrenergic receptor (Homo sapiens) (UniProt P07550). Kind of assay: Antagonist activity at beta2 adrenergic receptor expressed in HEK293 cells assessed as blockade of secreted alkaline phosphatase activity at 1 uM after 6 hrs relative to control. The essentials: as §2
Beta-2 adrenergic receptor (Homo sapiens), sequence (P07550 whole entry, looked up): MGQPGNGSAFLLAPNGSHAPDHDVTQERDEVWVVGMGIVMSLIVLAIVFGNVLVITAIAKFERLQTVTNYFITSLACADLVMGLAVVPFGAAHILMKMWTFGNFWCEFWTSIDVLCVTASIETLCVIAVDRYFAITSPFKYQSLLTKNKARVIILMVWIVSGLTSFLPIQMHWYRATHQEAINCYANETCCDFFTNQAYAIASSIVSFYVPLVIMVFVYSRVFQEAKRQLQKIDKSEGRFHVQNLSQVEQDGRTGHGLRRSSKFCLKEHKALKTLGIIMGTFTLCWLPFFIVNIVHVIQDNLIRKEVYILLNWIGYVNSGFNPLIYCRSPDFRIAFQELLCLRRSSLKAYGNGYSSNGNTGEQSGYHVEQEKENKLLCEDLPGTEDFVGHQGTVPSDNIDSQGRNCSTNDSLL
In assay [4] the target is Delta-type opioid receptor (Homo sapiens) (UniProt P41143). Kind of assay: Antagonist activity at delta opioid receptor expressed in HEK293 cells assessed as blockade of secreted alkaline phosphatase activity at 1 uM after 6 hrs relative to control. In outline:
as §2

The target in assay [5] is Cannabinoid receptor 1 (Homo sapiens) (UniProt P21554). Kind of assay: Antagonist activity at CB1 receptor expressed in HEK293 cells assessed as blockade of secreted alkaline phosphatase activity at 1 uM after 6 hrs relative to control. In outline:
as §1

Assay [6] concerns the target Mu-type opioid receptor (Homo sapiens) (UniProt P35372). Kind of assay: Antagonist activity at mu opioid receptor expressed in HEK293 cells assessed as blockade of secreted alkaline phosphatase activity at 1 uM after 6 hrs relative to control. The essentials: as §2

Structures are written as SMILES.

Cannabinoid receptor 2 (Homo sapiens), sequence (P34972 whole entry): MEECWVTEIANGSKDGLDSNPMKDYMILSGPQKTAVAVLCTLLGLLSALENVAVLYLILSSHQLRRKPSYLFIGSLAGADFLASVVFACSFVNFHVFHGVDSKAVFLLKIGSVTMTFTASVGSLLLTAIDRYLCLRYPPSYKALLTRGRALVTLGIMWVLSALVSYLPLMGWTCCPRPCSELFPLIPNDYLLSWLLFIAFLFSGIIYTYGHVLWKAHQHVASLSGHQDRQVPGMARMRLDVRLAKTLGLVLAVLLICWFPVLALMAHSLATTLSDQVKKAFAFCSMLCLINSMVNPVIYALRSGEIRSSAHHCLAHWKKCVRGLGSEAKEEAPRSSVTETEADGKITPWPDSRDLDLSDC
Delta-type opioid receptor (Homo sapiens), sequence (P41143 whole entry): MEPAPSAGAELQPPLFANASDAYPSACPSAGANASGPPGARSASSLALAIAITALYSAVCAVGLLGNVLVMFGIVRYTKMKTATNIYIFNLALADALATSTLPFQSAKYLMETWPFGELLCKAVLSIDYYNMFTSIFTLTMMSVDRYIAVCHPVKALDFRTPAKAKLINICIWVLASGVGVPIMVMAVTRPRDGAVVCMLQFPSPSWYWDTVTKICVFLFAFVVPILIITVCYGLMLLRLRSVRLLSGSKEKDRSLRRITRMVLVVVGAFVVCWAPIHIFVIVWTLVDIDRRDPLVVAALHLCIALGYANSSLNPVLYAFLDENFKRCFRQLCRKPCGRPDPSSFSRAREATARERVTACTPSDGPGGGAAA
Mu-type opioid receptor (Homo sapiens), sequence (P35372 whole entry): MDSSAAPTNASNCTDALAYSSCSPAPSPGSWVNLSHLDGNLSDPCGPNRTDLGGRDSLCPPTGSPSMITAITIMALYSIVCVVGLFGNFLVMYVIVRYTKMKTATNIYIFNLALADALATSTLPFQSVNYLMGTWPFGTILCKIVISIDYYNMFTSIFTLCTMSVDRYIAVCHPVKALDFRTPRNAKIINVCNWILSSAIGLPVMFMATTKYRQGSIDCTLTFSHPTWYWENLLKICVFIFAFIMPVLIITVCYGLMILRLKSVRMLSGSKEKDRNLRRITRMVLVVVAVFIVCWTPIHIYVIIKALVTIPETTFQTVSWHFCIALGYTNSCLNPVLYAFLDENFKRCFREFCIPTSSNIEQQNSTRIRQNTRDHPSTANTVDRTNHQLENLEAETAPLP
Cannabinoid receptor 1 (Homo sapiens), sequence (P21554 whole entry): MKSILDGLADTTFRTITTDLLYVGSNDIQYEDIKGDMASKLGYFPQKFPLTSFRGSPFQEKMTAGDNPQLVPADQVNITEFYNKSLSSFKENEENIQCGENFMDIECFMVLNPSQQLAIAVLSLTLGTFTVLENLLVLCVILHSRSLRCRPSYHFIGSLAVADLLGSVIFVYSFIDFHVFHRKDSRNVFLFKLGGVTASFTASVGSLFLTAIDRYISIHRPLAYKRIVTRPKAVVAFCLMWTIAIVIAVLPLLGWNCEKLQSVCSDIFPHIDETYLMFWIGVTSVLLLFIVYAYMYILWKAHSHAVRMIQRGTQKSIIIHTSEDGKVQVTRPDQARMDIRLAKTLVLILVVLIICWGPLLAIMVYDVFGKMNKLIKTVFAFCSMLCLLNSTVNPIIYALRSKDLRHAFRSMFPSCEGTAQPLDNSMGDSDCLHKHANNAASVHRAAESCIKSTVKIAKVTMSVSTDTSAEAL

As for `CC(C)[C@H](NC(=O)[C@H](CCC(=O)O)NC(=O)[C@H](Cc1ccccc1)NC(=O)[C@H](C)NC(=O)[C@@H](N)Cc1ccc(O)cc1)C(=O)N[C@H](C(=O)NCC(=O)O)C(C)C`, the Activity in assay [1] worked out at 0.64.
Take `CC(C)NCC(O)c1ccc(O)c(O)c1` (stereo unspecified): in assay [2], the Activity turned out to be 1.26.
With `CC[C@H](C)[C@H](NC(=O)[C@H](Cc1ccc(O)cc1)NC(=O)[C@@H](NC(=O)[C@H](CCCNC(=N)N)NC(=O)[C@@H](N)CC(=O)O)C(C)C)C(=O)N[C@@H](Cc1cnc[nH]1)C(=O)N1CCC[C@H]1C(=O)N[C@@H](Cc1ccccc1)C(=O)O`, the Activity in assay [3] was determined as 0.76; in assay [4], 1.03.
As for `C[C@@H](NC(=O)[C@@H](N)Cc1ccc(O)cc1)C(=O)NCC(=O)N(C)[C@@H](Cc1ccccc1)C(=O)NCCO`, in assay [5], the Activity came to 0.68.
As for `Clc1cccc(Cl)c1NC1=NCCN1`, the Activity in assay [6] is 0.59.
